From ChEMBL document CHEMBL4513216, “Probing the Open Global Health Chemical Diversity Library for Multistage-Active Starting Points for Next-Generation Antimalarials” (ACS Infect Dis, 2020) come the findings set out here.

This data set in a line: Toxicity liver stage against HepG2, at 10uM. It counts as cell-based. More on the design: test concentration 10 uM, cell line HepG2-A16-CD81EGFP. The conditions noted are these: human, HepG2-A16-CD81EGFP cells; read-out: INHIBITION
In outline:
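Uninfected HepG2-A16-CD81EGFP cells, 3 × 10^3 per well, 1536-well, plated on prespotted compound at 10 μM final, parasite-free screening media added to match infected plates; puromycin 10 μM positive, DMSO 0.5% negative; run in parallel with 48 h PbLuc assay at 37 °C, 5% CO2; viability by CellTiter-Glo luminescence, normalized to controls.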
`O=C(c1ccc(N2CCCC2)nn1)N1CCc2ccccc21`: the cytotoxicity at 10 µM turned out to be 2.6%.
With `Cc1cc(C(=O)NCC2Cn3nnc(C)c3CO2)no1` (centres undefined), the cytotoxicity at 10 µM is -4.07%.
For the compound `Cc1ccc(CN2CCC3(CC(C(=O)NCC4CC4)=NO3)C2)s1` (centres undefined), the cytotoxicity at 10 µM stood at 5.92%.
With `COc1cccc(C(=O)NCC(O)c2cccs2)c1` (centres undefined), the cytotoxicity at 10 µM was -22.4%.
Turning to `CC(=O)c1ccc(Nc2nc(N)nc3c2nc(C)n3C)cc1`, the cytotoxicity at 10 µM is -8.23%.
To `O=C(c1cc(-c2cccs2)cs1)N1CCOCC1` belongs 5.01%; to `N#Cc1cnn(C(=O)COc2ccccc2F)c1N`, 2.92%.
`COc1ccc(-n2cc(CNC(=O)c3cc[nH]n3)nn2)cc1`: the cytotoxicity at 10 µM was -4.71%.
On to `CC1CCN(C(=O)CCN2Cc3ccccc3C[C@H]2C(N)=O)C1` (some centres undefined), for which the cytotoxicity at 10 µM is -3.11%.
For `COC(=O)C1CN(Cc2ccn(-c3ccc(F)cc3)n2)CCO1` (centres undefined), the cytotoxicity at 10 µM is -8.51%.
Under `CC(C)(C)c1noc(CCC(=O)N2CCNC(=O)C2)n1` stands -4.96%.
Regarding `CCN(CC(=O)NC)C(=O)c1csc(Cc2ccccc2)n1`, the cytotoxicity at 10 µM is -5.66%.
With `CC(C)(C)c1noc(CCCC(=O)N2CCNC(=O)CC2)n1`, the cytotoxicity at 10 µM is -7.49%.
In the case of `Cc1noc(CCCC(=O)N2CCNC(=O)C2)n1`, the cytotoxicity at 10 µM was -4.62%.
On to `CC(C)C1C(=O)NCCN1C(=O)CCCc1nc(C(C)(C)C)no1` (centres undefined), for which the cytotoxicity at 10 µM is -3.53%.
To `Cc1nc(C(NS(=O)(=O)N(C)C)c2ccccc2F)no1` (centres undefined) belongs -2.09%; to `COc1cccc(-c2cc(NCc3nc(C)cs3)n(C)n2)c1`, -0.717%; to `COC(=O)c1ccc(NC2CCN(CC(F)(F)F)C2=O)cc1C` (centres undefined), 2.79%.
To `CCc1nc(CN2CCCN(C(=O)c3ccccc3)CC2)cs1` belongs 7.41%; to `Cc1nn(-c2ccccc2)c(C)c1CNC(=O)NC1CC1`, 7.59%; to `Cc1nc2n(n1)CC(NCc1c(Cl)ccc3cccnc13)CC2` (centres undefined), 0.0383%.
Turning to `Cc1noc(CCNC(=O)NCC(=O)NCc2ccccc2)n1`, the cytotoxicity at 10 µM was determined as 5.24%.
With `O=C(NCCN1CCOCC1)NCc1ccc(-n2cccn2)cc1`, the cytotoxicity at 10 µM is -6.4%.
To `CCc1ncncc1C(=O)NCCNS(=O)(=O)c1ccccc1` belongs -6.55%; to `Cc1nnc(NCC(c2ccco2)N(C)C)c(C#N)c1C` (centres undefined), -3.01%.
For the compound `Cc1noc(C)c1C(=O)NCCN1CCN(S(C)(=O)=O)CC1`, the cytotoxicity at 10 µM was -12.4%.
`Cc1nn(CN(CC(C)C)C2CC2)c(=O)c2noc(C)c12`: the cytotoxicity at 10 µM is -3.39%.
For `O=C(NCC(O)COc1cccc(F)c1)c1ccoc1` (centres undefined), the cytotoxicity at 10 µM is -2.56%.
Turning to `OCCOc1ccc(NCc2cc(F)cc3cccnc23)cn1`, the cytotoxicity at 10 µM was -4.46%.
For `CC(C)c1nnc2n1CCN(Cc1csc(-c3cnn(C)c3)n1)C2`, the cytotoxicity at 10 µM was -2.17%.
On to `CCN(C(=O)c1cnc(-c2ccc3c(c2)OCO3)s1)C1CC1`, for which the cytotoxicity at 10 µM is -0.839%.
Under `O=C(Nc1ccnc2ccnn12)c1ccc(NC2CC2)nc1` stands 5.14%.
For the compound `Cc1cccc(C(=O)Nc2ccc(OC3CCOCC3)c(C)c2)n1`, the cytotoxicity at 10 µM was -8.99%.
Consider `Cc1nc(CNc2ncc(Br)cn2)n[nH]1`, for which the cytotoxicity at 10 µM was -3.47%.
On to `O=C(Nc1ccc2c(c1)OC1(CCCC1)O2)c1ccc(=O)[nH]n1`, for which the cytotoxicity at 10 µM is 0.887%.
Under `COCCc1noc(-c2cc(Cl)c3c(c2)OCCCO3)n1` stands 3.61%.
Consider `CCN1CCN(CC(O)c2cc(Cl)ccc2Cl)CC1` (centres undefined), for which the cytotoxicity at 10 µM was 0.388%.
For the compound `Cc1cc(CS(=O)(=O)NC2CCCc3ccccc32)on1` (centres undefined), the cytotoxicity at 10 µM was -1.57%.
With `CC(C)NC(=O)Nc1ccc(-c2nc(C(C)C)no2)cc1`, the cytotoxicity at 10 µM was -8.56%.
Take `CC(C)c1noc(-c2ccc(NC(=O)NCC(O)C(C)C)cc2)n1` (centres undefined): the cytotoxicity at 10 µM is -7.03%.
Turning to `Cc1c(C(=O)NCCC(=O)N2CCCC2)oc2c(F)cccc12`, the cytotoxicity at 10 µM worked out at 5.87%.
`CN(C(=O)Cc1ccc2c(c1)OCCO2)C1CCCC1`: the cytotoxicity at 10 µM turned out to be 9.66%.
Turning to `O=C1OC2(CCN(CC3CCCO3)CC2)CN1CCc1ccccc1` (centres undefined), the cytotoxicity at 10 µM is -6.21%.
Under `O=C1CCC(c2ccccc2)(c2ccccc2)CN1CCO` stands 2.94%; under `Cc1cc(C(=O)N2CCCC(Cn3cc(C4CC4)nn3)C2)nc(C)n1` (centres undefined), -0.916%; under `Cc1ncsc1CN1CC2(CCCC2)CC1=O`, -0.369%.
To `CC[C@@H](NC(C)=O)C(=O)NCc1cccnc1Oc1ccccc1OC` belongs -3.06%.
As for `Cc1ccnc(NCc2cn3c(C)csc3n2)n1`, the cytotoxicity at 10 µM was -5.66%.
To `COc1ccccc1OCc1cc(C(=O)N2CCOCC2CO)n[nH]1` (centres undefined) belongs -3.94%.
Turning to `COC1CCCOC12CCN(C(=O)NCCc1cccs1)CC2` (centres undefined), the cytotoxicity at 10 µM amounted to 1.03%.
Consider `CC(=O)N[C@H]1CCN(C(=O)c2cc(Cn3cnc4ccccc43)[nH]n2)C1`, for which the cytotoxicity at 10 µM was -1.91%.
For `CCc1ccc(-c2cn3c(C(=O)N[C@H](C(N)=O)[C@@H](C)O)csc3n2)cc1`, the cytotoxicity at 10 µM is 7.69%.
Regarding `CCNc1ccnc(-c2ccnc3c2ccn3C)n1`, the cytotoxicity at 10 µM was 11.2%.
Consider `FC(F)(F)CCc1ncnn1-c1ccc2c(c1)OCO2`, for which the cytotoxicity at 10 µM is -3.55%.
Under `COc1cc2c(cc1C(=O)N1CC(c3ccncc3)C1)CCC2` stands 0.545%.
With `Fc1ccccc1CC1CCN(Cc2nccs2)CC1`, the cytotoxicity at 10 µM was -6.92%.
As to `CC(C)Cc1cc(C(=O)NC(C)(CO)CO)n(C)n1`, the cytotoxicity at 10 µM worked out at 6.57%.
In the case of `Cc1nnsc1CNC(=O)Nc1cccc(N2CCN(C)C2=O)c1`, the cytotoxicity at 10 µM was -3.97%.
Under `O=C(NCc1ccc2nonc2c1)C1CCN(C(=O)C2CCC2)CC1` stands -8.61%; under `Cc1cc(C)nc(CNC(=O)C(c2cccnc2)N2CCOCC2)n1` (centres undefined), -1.43%; under `Cc1c(C(=O)NC2CCCC2)nnn1-c1ccccc1`, 11.4%.
As to `CN(C)S(=O)(=O)N(C)C(c1cccc(F)c1)c1ccccn1` (centres undefined), the cytotoxicity at 10 µM worked out at 3.22%.
With `CCN(Cc1ccccc1)C(=O)CN1CCOC(Cn2cncn2)C1` (centres undefined), the cytotoxicity at 10 µM is -6.31%.
For `NC(=O)CS(=O)(=O)Cc1cc(Cl)c2c(c1)OCCCO2`, the cytotoxicity at 10 µM is -0.463%.
Turning to `Cc1ccc2cc(C(=O)N3CCCC3Cn3cccn3)[nH]c2c1` (centres undefined), the cytotoxicity at 10 µM was -7.39%.
In the case of `O=C(OCC1CCCN1)c1cccc(NC(=O)c2ccco2)c1` (centres undefined), the cytotoxicity at 10 µM is -6.66%.
Regarding `CN1[C@@H]2CC[C@H]1CN(C(=O)c1nnc3n1CCCC3)CC2`, the cytotoxicity at 10 µM is -10.6%.
To `CCCN1C[C@@H]2CC[C@H]1CN(C(=O)Cn1c(C)cc(C)nc1=O)C2` belongs -4.57%; to `Cc1c(C)c2c(c(C)c1O)CC[C@](C)(C(=O)O)O2` [(R)-TROLOX], -1.69%.
